Most compounds without a hit are left out; they make up all but 3.3% or so of the library.
5HT1E ag: activates the human 5-HT1E serotonin receptor | P28566 | CHO 5-HT1E Ga15 NFAT-bla reporter, FRET; 0% DMSO wells, 100% control agonist wells | activation, % at 6 µM | 0.69% of 65,000 active | AID 574;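 active = activation above a set limit, the screen-wide mean activation plus 3 SD, cut at about 8.5% in these data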;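 note: 100% = positive control agonist at 1 µM giving full maximal response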
Target sequence (P28566 whole entry, looked up): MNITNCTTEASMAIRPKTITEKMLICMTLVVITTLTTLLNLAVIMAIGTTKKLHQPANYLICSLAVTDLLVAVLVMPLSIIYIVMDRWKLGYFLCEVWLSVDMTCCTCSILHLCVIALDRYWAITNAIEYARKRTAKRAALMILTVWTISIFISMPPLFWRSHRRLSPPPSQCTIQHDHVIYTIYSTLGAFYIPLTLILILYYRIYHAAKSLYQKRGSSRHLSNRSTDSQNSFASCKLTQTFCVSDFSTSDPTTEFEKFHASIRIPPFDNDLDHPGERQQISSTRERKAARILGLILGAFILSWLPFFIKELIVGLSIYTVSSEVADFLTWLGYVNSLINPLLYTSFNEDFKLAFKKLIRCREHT
HEK293 NFkB inh: inhibitors of the PMA/ionomycin-induced NF-kB reporter in HEK293 cells; HEK-293 NF-kB luciferase reporter, luminescence; inhibition, % at 3 µM; 0.21% of 62,000 active; AID 465;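 active = inhibition above the mean of all tested compounds plus 3 SD, cut at about 40% in these data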;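 note: 0% = stimulated DMSO wells and 100% = 10 µM reference inhibitor 5653914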
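Material: HEK-293 cells with stable firefly luciferase reporter driven by four HIV NF-kB elements / Also added: PMA plus ionomycin mix as NF-kB-activating stimulus / Compound dosing: 3 µM once, 0.30% DMSO / Times: 1 h pretreatment, 16 h stimulation, 37 °C / Signal: luminescence / Evaluation: per-plate % inhibition versus controls / Benchmarks: DMSO and 10 µM reference inhibitor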
5HT1a antag: blocks the human serotonin 5-HT1a receptor. P08908. CHO 5-HT1a Ga15 NFAT-bla reporter, antagonist mode. inhibition, % at 10 µM. 0.68% of 62,000 active;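 active = inhibition above the mean of all tested compounds plus 3 SD, cut at about 43% in these data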;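 note: receptor stimulated by 5-CT agonist at 100 nM near EC80; beta-lactamase reporter measured by ratiometric fluorescence of a cleavable substrate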
5HT1a ag: activates the human 5-HT1a serotonin receptor. P08908. CHO 5-HT1a Ga15 NFAT-bla reporter, FRET ratio; 0% basal, 100% maximal reference agonist. activation, % at 10 µM. 0.56% of 65,000 active;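 active = activation above the screen-wide mean activation plus 3 SD, cut at about 19% in these data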;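 note: 0% = DMSO wells and 100% = 5-CT at EC100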
Jurkat tox 60K: reduces viability or proliferation of Jurkat cells. Jurkat E6.1 viability, ATP luminescence, 48 h. inhibition, % at 4 µM. 1.2% of 56,000 active;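 active = inhibition above the mean inhibition of all tested compounds plus 3 SD, cut at about 28% in these data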
HTR1E antagonist: blocks the human 5-HT1E serotonin receptor. AID 571. P28566. inhibition, % at 6 µM. CHO 5-HT1E Ga15 NFAT-bla reporter, FRET, antagonist. 0.99% of 65,000 active;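 active = inhibition above a set limit, the mean inhibition across every tested compound plus 3 SD, cut at about 29% in these data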;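 note: signal is the 460 over 535 nm emission ratio of beta-lactamase substrate; 0% = agonist plus DMSO wells and 100% = wells without agonist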
* hit, by the source's call.

For O=c1nc(-c2ccccc2)c2ccccc2[nH]1 the results were 5HT1E ag 0, HEK293 NFkB inh 22, 5HT1a antag -2, 5HT1a ag -1, Jurkat tox 60K -1 and HTR1E antagonist -7.
`CCN=C(NCC)SC1CC(=O)N(c2cccc(OCC)c2)C1=O` (stereo not drawn) gave 5HT1E ag 0, HEK293 NFkB inh 12, 5HT1a antag 1, 5HT1a ag -2, Jurkat tox 60K 0 and HTR1E antagonist -1.
`COc1ccc(N2CCN(C(c3ccccc3OC)c3nnnn3C3CCCC3)CC2)cc1` (stereo not drawn) gave 5HT1E ag 0, HEK293 NFkB inh 22, 5HT1a antag 29, 5HT1a ag -5, Jurkat tox 60K -2 and HTR1E antagonist -1.
Screening COc1cc2c(cc1NC(=O)CN1C(=O)NC3(CCc4ccccc43)C1=O)oc1ccccc12 (stereo not drawn) returned 5HT1E ag 1, HEK293 NFkB inh 10, 5HT1a antag 45*, 5HT1a ag -1, Jurkat tox 60K 5 and HTR1E antagonist -14.
For COC(=O)c1nnn(CC(=O)Nc2cccc(Cl)c2C)c1C(=O)OC the results were 5HT1E ag 0, HEK293 NFkB inh 11, 5HT1a antag 0, 5HT1a ag -1 and HTR1E antagonist -3.
Screening CCOc1cc(C#N)c(NC(=O)c2cccnc2)cc1OCC returned 5HT1E ag -1, HEK293 NFkB inh 35, 5HT1a antag 10, 5HT1a ag -1, Jurkat tox 60K 72* and HTR1E antagonist 5.
Screening NC(=O)C1(N2CCCCC2)CCN(C(=O)CSc2nc3ccccc3s2)CC1 returned 5HT1E ag 0, HEK293 NFkB inh 10, 5HT1a antag -6, 5HT1a ag 0, Jurkat tox 60K 1 and HTR1E antagonist 3.
`C=CCc1ccccc1OCC(O)CN1CCN(c2ccc(C)cc2)CC1` (stereo not drawn) gave 5HT1E ag 0, HEK293 NFkB inh 8, 5HT1a antag 73*, 5HT1a ag -1, Jurkat tox 60K -4 and HTR1E antagonist 6.
For CC(=O)Nc1nc(C)nc(-c2ccccc2)c1C(C)=O the results were 5HT1E ag 0, HEK293 NFkB inh 4, 5HT1a antag -3, 5HT1a ag -2, Jurkat tox 60K 0 and HTR1E antagonist 15.
Screening COc1cc2c(cc1OC)-c1cc(N3CCCCCC3)nc(=O)n1CC2 returned 5HT1E ag 1, HEK293 NFkB inh 16, 5HT1a antag 8, 5HT1a ag 1, Jurkat tox 60K -4 and HTR1E antagonist 41*.
For COc1cc(C(C)=O)ccc1OCC(=O)c1cc(C)n(C2CC2)c1C the results were 5HT1E ag 1, HEK293 NFkB inh 30, 5HT1a antag -4, 5HT1a ag -1, Jurkat tox 60K -1 and HTR1E antagonist -11.
For CS(=O)(=O)NCCC1=CCCCC1 the results were 5HT1E ag 0, HEK293 NFkB inh 10, 5HT1a antag 5, 5HT1a ag 0, Jurkat tox 60K 0 and HTR1E antagonist -1.
For CN1Cc2cc(C(=O)c3cc(Cl)cc(CSc4ncccn4)c3O)cnc2NC1=O the results were 5HT1E ag -1, HEK293 NFkB inh 33, 5HT1a antag 60*, 5HT1a ag -3, Jurkat tox 60K 98* and HTR1E antagonist 80*.
Cc1ccnc(SCC(=O)Nc2sc3c(c2C#N)CCCC3)n1 was read as 5HT1E ag -1, HEK293 NFkB inh 24, 5HT1a antag 11, 5HT1a ag 2, Jurkat tox 60K 90* and HTR1E antagonist 13.
For CCOC(=O)c1[nH]c2c(c1C)C(=O)CC(c1ccc(F)cc1)C2 (stereo not drawn) the results were 5HT1E ag 0, HEK293 NFkB inh 40, 5HT1a antag 16, 5HT1a ag 2, Jurkat tox 60K 95* and HTR1E antagonist 58*.
Screening Cn1c(NC(=O)Cc2ccc(F)cc2)cc(=O)n(C)c1=O returned 5HT1E ag 0, HEK293 NFkB inh 13, 5HT1a antag 15, 5HT1a ag 4, Jurkat tox 60K 1 and HTR1E antagonist 3.
`Cc1ccccc1Cn1c(=O)c2c(nc3n2CCN3Cc2ccco2)n(C)c1=O` gave 5HT1E ag 1, HEK293 NFkB inh 12, 5HT1a antag -9, 5HT1a ag -2, Jurkat tox 60K 1 and HTR1E antagonist -15.

Source: PubChem BioAssay (The Scripps Research Institute Molecular Screening Center)
